# Test results: ChEMBL document CHEMBL1914324, “Discovery of novel spirocyclic inhibitors of fatty acid amide hydrolase (FAAH). Part 2. Discovery of 7-azaspiro[3.5]nonane urea PF-04862853, an orally efficacious inhibitor of fatty acid amide hydrolase (FAAH) for pain” (Bioorg Med Chem Lett, 2011)
# The source made the active and inactive calls. The calls are words filed in the database; no cut-off is given here.
# Columns and labels:
# [1] = biological target: T1, Fatty-acid amide hydrolase 1 (Homo sapiens) (UniProt O00519); assay: Ratio of Kinact to Ki for human FAAH activity
# T1 sequence (whole entry): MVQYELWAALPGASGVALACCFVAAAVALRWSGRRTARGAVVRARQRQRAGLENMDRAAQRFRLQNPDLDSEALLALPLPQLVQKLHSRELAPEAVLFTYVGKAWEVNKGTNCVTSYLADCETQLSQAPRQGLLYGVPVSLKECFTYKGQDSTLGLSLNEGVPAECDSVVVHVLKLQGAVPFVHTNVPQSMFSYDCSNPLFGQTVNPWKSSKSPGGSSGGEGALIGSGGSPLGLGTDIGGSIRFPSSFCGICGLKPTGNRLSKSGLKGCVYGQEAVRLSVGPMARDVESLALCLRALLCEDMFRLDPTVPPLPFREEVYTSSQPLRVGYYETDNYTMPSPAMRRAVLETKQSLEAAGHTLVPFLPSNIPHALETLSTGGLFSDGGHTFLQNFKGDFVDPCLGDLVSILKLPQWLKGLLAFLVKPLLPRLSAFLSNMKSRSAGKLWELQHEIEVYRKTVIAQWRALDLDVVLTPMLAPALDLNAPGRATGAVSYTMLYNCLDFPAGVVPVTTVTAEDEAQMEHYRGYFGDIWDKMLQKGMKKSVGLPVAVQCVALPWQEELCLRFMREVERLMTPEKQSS
# Outline: (§1)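 kinact/Ki determined against human and rat FAAH. Each value is the average of at least two independent determinations.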
# [2] = biological target: T2, Fatty-acid amide hydrolase 1 (Rattus norvegicus) (UniProt P97612); assay: Ratio of Kinact to Ki for rat FAAH activity; outline: as §1
# T2 sequence (whole entry): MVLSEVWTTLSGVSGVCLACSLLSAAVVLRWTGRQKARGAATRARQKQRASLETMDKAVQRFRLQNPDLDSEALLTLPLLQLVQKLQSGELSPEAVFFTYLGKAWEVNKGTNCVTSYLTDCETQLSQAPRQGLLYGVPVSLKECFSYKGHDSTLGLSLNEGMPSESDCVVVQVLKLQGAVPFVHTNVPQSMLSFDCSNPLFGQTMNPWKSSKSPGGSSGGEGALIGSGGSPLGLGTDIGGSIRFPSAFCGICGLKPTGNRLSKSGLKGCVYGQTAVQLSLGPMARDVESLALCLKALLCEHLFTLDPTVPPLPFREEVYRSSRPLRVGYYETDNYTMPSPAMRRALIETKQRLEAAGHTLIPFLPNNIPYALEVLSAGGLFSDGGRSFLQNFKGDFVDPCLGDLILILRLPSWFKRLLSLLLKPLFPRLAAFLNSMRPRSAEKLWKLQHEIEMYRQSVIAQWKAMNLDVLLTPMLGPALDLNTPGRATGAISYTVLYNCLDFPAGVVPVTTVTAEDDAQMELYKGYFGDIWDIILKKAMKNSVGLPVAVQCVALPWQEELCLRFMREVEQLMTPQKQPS
# Rattus norvegicus = assay: Inhibition of FAAH in rat CFA model at 3 mg/kg, po after 3 hrs; assay type: functional; conditions: for minimal effective dose: read-out: MED
# [3] = biological target: Voltage-gated inwardly rectifying potassium channel KCNH2 (Homo sapiens, UniProt Q12809); assay: Displacement of dofetilide from ERG
# Voltage-gated inwardly rectifying potassium channel KCNH2, sequence (Q12809 whole entry): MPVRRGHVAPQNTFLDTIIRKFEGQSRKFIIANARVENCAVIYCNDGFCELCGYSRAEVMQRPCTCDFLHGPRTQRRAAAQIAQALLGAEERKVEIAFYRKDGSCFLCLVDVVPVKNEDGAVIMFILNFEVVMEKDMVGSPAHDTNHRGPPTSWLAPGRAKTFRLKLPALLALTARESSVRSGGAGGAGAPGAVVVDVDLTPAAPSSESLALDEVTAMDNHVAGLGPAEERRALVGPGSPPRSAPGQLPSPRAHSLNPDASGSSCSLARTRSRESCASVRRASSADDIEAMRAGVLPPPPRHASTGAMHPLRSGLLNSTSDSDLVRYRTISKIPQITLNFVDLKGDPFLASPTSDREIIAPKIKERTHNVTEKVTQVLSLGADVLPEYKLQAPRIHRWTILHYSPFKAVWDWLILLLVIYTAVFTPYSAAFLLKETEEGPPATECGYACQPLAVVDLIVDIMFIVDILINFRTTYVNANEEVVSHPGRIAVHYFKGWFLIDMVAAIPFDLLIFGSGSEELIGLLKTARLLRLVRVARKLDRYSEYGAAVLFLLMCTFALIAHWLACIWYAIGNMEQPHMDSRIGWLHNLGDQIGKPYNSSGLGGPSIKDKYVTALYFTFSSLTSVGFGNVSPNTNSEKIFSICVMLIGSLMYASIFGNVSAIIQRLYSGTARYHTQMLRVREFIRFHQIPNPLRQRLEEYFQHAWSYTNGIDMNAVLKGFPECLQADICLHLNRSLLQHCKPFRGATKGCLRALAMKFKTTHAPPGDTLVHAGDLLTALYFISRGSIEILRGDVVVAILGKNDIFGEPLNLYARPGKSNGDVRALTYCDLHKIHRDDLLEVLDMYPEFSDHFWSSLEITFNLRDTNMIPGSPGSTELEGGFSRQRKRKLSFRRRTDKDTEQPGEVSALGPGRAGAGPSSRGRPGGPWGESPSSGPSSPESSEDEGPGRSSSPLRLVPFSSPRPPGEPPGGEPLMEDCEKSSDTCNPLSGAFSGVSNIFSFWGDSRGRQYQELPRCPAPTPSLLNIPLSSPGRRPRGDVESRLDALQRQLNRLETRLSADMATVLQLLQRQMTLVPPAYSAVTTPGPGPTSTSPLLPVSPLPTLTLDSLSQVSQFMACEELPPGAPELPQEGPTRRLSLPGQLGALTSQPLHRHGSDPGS
# [4] = Inhibition of cytochrome P450; assay type: ADME
# [5] = biological target: T1, Fatty-acid amide hydrolase 1 (Homo sapiens); assay: Inhibition of FAAH in human brain membrane using rhodamine-tagged fluorophosphonate probe at 100 uM by competitive activity-based protein profiling method; assay type: cell membranes
# Outline: (§2)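 Competitive activity-based protein profiling against >200 human serine hydrolases, FAAH included. Compound tested at 100 µM in human brain membrane and soluble liver proteomes. Residual hydrolase activity labelled with a rhodamine-tagged fluorophosphonate probe.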
# [6] = biological target: T1, Fatty-acid amide hydrolase 1 (Homo sapiens); assay: Inhibition of FAAH in human liver proteomes using rhodamine-tagged fluorophosphonate probe at 100 uM by competitive activity-based protein profiling method; outline: as §2
Ratio [1] [M⁻¹ s⁻¹],Ratio [2] [M⁻¹ s⁻¹],Compound,further results
2390,1560,Cc1noc(NC(=O)N2CCC3(CC2)CC(c2cccc(Cl)c2)CO3)c1C (stereo in doubt; form 1),
1760,585,COc1ccc(C2CC3(CCN(C(=O)Nc4onc(C)c4C)CC3)C2)cc1,
4550,3470,Cc1noc(NC(=O)N2CCC3(CC2)CC(c2ccc(Cl)c(Cl)c2)C3)c1C,
2430,4360,Cc1noc(NC(=O)N2CCC3(CC2)CC(c2ccc(Cl)c(Cl)c2)CO3)c1C (racemic),
3760,2110,Cn1nnnc1NC(=O)N1CCC2(CC1)CC(c1cccc(C(F)(F)F)c1)CO2 (stereo in doubt; form 2),
43.2,26.1,Cc1noc(NC(=O)N2CCC3(CC2)CC(c2ccc(C#N)cc2)CO3)c1C (racemic),
338,,CCc1c(C)noc1NC(=O)N1CCC2(CC1)CC(c1cccc(OC(F)(F)F)c1)C2,
1330,2680,Cc1noc(NC(=O)N2CCC3(CC2)CC(c2cccc(C(F)(F)F)c2)CO3)c1C (racemic),
165,152,Cn1nnc(NC(=O)N2CCC3(CC2)CC(c2cccc(OC(F)(F)F)c2)C3)n1,
5600,1970,Cn1nnnc1NC(=O)N1CCC2(CC1)CC(c1cccc(Cl)c1)CO2 (configuration not stated),
2040,2670,Cc1noc(NC(=O)N2CCC3(CC2)CC(c2cccc(Cl)c2)CO3)c1C (racemic),
3060,3690,Cc1noc(NC(=O)N2CCC3(CC2)CC(c2cccc(C(F)(F)F)c2)C3)c1C,
2080,679,Cc1noc(NC(=O)N2CCC3(CC2)CC(c2ccccc2)C3)c1C,
2590,3830,Cc1noc(NC(=O)N2CCC3(CC2)CC(c2cccc(Cl)c2)CO3)c1C (stereo in doubt; form 2),
64,34.2,Cc1onc(NC(=O)N2CCC3(CC2)CC(c2cccc(OC(F)(F)F)c2)C3)c1C,
5670,1340,CCc1cccc(C2CC3(CCN(C(=O)Nc4onc(C)c4C)CC3)C2)c1,activity call (active/not active) (Rattus norvegicus): inactive; inhibition [5]: Active; inhibition [6]: Active; inhibition (INH) [3]: Not Active; inhibition (INH) [4]: Not Active
2870,1620,Cc1cccc(C2CC3(CCN(C(=O)Nc4onc(C)c4C)CC3)C2)c1,
2830,3860,Cc1noc(NC(=O)N2CCC3(CC2)CC(c2cccc(OC(F)(F)F)c2)C3)c1C,activity call (active/not active) (Rattus norvegicus): Active; minimal effective dose (Rattus norvegicus): 1 mg/kg; inhibition [5]: Active; inhibition [6]: Active; inhibition (INH) [3]: Not Active; inhibition (INH) [4]: Not Active
1140,,Cc1noc(NC(=O)N2CCC3(CC2)CC(c2ccccc2C(F)(F)F)C3)c1C,

# The remaining lines, values behind:
Compound,Ratio [1] [M⁻¹ s⁻¹],Ratio [2] [M⁻¹ s⁻¹],further results
Cc1noc(NC(=O)N2CCC3(CC2)CC(c2ccc(Cl)cc2)C3)c1C,2030,2070,
Cc1noc(NC(=O)N2CCC3(CC2)CC(c2ccc(OC(F)(F)F)cc2)CO3)c1C (racemic),162,461,
Cn1ncnc1NC(=O)N1CCC2(CC1)CC(c1cccc(OC(F)(F)F)c1)C2,< 10,,
Cc1noc(NC(=O)N2CCC3(CC2)CC(c2ccccc2)CO3)c1C (racemic),461,315,
COc1cccc(C2CC3(CCN(C(=O)Nc4onc(C)c4C)CC3)C2)c1,2190,741,
Cc1noc(NC(=O)N2CCC3(CC2)CC(c2cccc(C#N)c2)CO3)c1C (racemic),243,999,
Cn1nnnc1NC(=O)N1CCC2(CC1)CC(c1cccc(C(F)(F)F)c1)CO2 (stereo in doubt; form 1) [listing 1 of 2 here],,,minimal effective dose (Rattus norvegicus): 1 mg/kg; inhibition (INH) [3]: Not Active; inhibition (INH) [4]: Not Active
Cn1nnnc1NC(=O)N1CCC2(CC1)CC(c1cccc(C(F)(F)F)c1)CO2 (stereo in doubt; form 1) [listing 2 of 2 here],4600,2160,activity call (active/not active) (Rattus norvegicus): Active; inhibition [5]: Active; inhibition [6]: Active
Cc1noc(NC(=O)N2CCC3(CC2)CC(c2ccc(C(F)(F)F)cc2)C3)c1C,245,348,
Cc1noc(NC(=O)N2CCC3(CC2)CC(c2ccc(OC(F)(F)F)cc2)C3)c1C,353,229,
Cc1noc(NC(=O)N2CCC3(CC2)CC(c2ccc(C(F)(F)F)cc2)CO3)c1C (racemic),481,714,
Cc1nnc(NC(=O)N2CCC3(CC2)CC(c2cccc(OC(F)(F)F)c2)C3)o1,1530,2460,
COc1ccccc1C1CC2(CCN(C(=O)Nc3onc(C)c3C)CC2)C1,2640,265,
Cc1noc(NC(=O)N2CCC3(CC2)CC(c2ccccc2OC(F)(F)F)C3)c1C,839,564,
Cn1nnnc1NC(=O)N1CCC2(CC1)CC(c1cccc(C(F)(F)F)c1)C2,12400,5750,activity call (active/not active) (Rattus norvegicus): Active; minimal effective dose (Rattus norvegicus): 1 mg/kg; inhibition [5]: Active; inhibition [6]: Active; inhibition (INH) [3]: Not Active; inhibition (INH) [4]: Not Active
Cc1noc(NC(=O)N2CCC3(CC2)CC(c2cccc(Cl)c2)C3)c1C,3940,3560,activity call (active/not active) (Rattus norvegicus): Active; minimal effective dose (Rattus norvegicus): 1 mg/kg; inhibition [5]: Active; inhibition [6]: Active; inhibition (INH) [3]: Not Active; inhibition (INH) [4]: Not Active
Cc1noc(NC(=O)N2CCC3(CC2)CC(c2cccc(Oc4ccc(C(F)(F)F)cn4)c2)C3)c1C,,9460,
Cc1noc(NC(=O)N2CCC3(CC2)CC(c2cccc(OC(F)(F)F)c2)CO3)c1C (racemic),1800,3110,
CCc1noc(NC(=O)N2CCC3(CC2)CC(c2cccc(OC(F)(F)F)c2)C3)c1C,1650,1660,
Cc1noc(NC(=O)N2CCC3(CC2)CC(c2ccc(F)c(Cl)c2)CO3)c1C (racemic),1580,3950,
Cn1nnnc1NC(=O)N1CCC2(CC1)CC(c1ccc(F)c(Cl)c1)C2,16300,5940,
Cc1cc(NC(=O)N2CCC3(CC2)CC(c2cccc(OC(F)(F)F)c2)C3)on1,113,,
Cn1nnnc1NC(=O)N1CCC2(CC1)CC(c1cccc(OC(F)(F)F)c1)CO2 (configuration not stated),7110,4560,activity call (active/not active) (Rattus norvegicus): Active; minimal effective dose (Rattus norvegicus): 0.1 mg/kg; inhibition [5]: Active; inhibition [6]: Active; inhibition (INH) [3]: Not Active; inhibition (INH) [4]: Not Active
Cn1nnnc1NC(=O)N1CCC2(CC1)CC(c1cccc(OC(F)(F)F)c1)C2,13200,4570,activity call (active/not active) (Rattus norvegicus): Active; minimal effective dose (Rattus norvegicus): 0.1 mg/kg; inhibition [5]: Active; inhibition [6]: Active; inhibition (INH) [3]: Not Active; inhibition (INH) [4]: Not Active
CCn1nnnc1NC(=O)N1CCC2(CC1)CC(c1cccc(OC(F)(F)F)c1)C2,6940,3420,
